Measured values as given in PMC7442178 (Biochemical engineering journal, 2019).
Residues, ends and D or L forms follow the SMILES beside them. *: point of attachment. AMC = Cc1cc(=O)oc2cc(N*)ccc12; Cbz = O=C(OCc1ccccc1)*

Key:
DUBs in OPM2 lysates = test: DUB-mediated hydrolysis of peptide reporters in OPM2 lysates; type: biochemical
Procedure, shortened: (§1)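 Lysates (4 mg/mL protein, by NanoDrop) came from M-PER extraction of PBS-washed HeLa or OPM2 cells, clarified at 14,000 × g. Lysates were pre-treated 1 h with 20 or 50 μM PR-619 or DMSO, in 50 mM HEPES pH 7.4, 150 mM NaCl, 2 mM DTT, 0.02% Tween-20. Released AFC or AMC was read every 30 min for 6 h at 30°C. Rates were calibrated, and Km and vmax came from Michaelis-Menten fits.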

DUBs in HeLa lysates = test: DUB-mediated hydrolysis of peptide reporters in HeLa lysates; type: biochemical; details: for V/K value (Vmax/Km): HeLa lysates 4 mg/mL, DMSO curves, Michaelis-Menten parameters
Procedure, shortened: as §1

[1] = system: DUBs in intact HeLa cells; test: Enzyme-substrate kinetics in intact HeLa cells; type: cell-based
[2] = system: DUBs in intact OPM2 cells; test: Direct visualization of DUB activity in intact OPM2 cells; type: cell-based; details: 50 μM peptide, 120 minutes, 37°C, DAPI filter
[3] = cited from earlier work
intact cells = details: cited from earlier work

With `N#CSc1cc(SC#N)c(N)nc1N` [PR-619] the “Inhibition of DUB activity (residual activity)” value (DUBs in OPM2 lysates; lysates treated with 50 μM PR-619, pre-treatment 1 h, OPM2 lysates) was “incomplete inhibition” and the “Inhibition of DUB activity (residual activity)” value (DUBs in HeLa lysates; lysates treated with 50 μM PR-619, pre-treatment 1 h, HeLa lysates) was “incomplete inhibition”.

For “Ac-RWVRVpGO(FAM)WIRQ-LRGG-AFC [Peptide 1]”, the “Uninhibited reaction rates in OPM2 lysates, comparison” value (DUBs in OPM2 lysates; OPM2 lysates 4 mg/mL, no inhibitor, p<10^−4) was “significantly higher than Peptide 3”, the “Si,max, intracellular saturation concentration (model)” value ([1]; calculated from a, b, c, d, nintact with Eq. 7, HeLa cells) was 1.28 µM and the “S0,50, external solution concentration at half-saturation level (model)” value ([1]; calculated from a, b, c, d, nintact with Eq. 8, HeLa cells) was 55.1 µM. For the same molecule, the “nintact (Hill coefficient)” value ([1]; intact HeLa cells, Hill model fit) was 6.8, the “(V/K) intact” value ([1]; intact HeLa cells, from Hill parameters, unit not given) was 1.38*10^−5 and the “V/K value (Vmax/Km)” value (DUBs in HeLa lysates) was 0.00212 min⁻¹. For the same molecule, the “Intracellular fluorescence signal from DUB-mediated hydrolysis” value [2] was “showed an increase in intracellular fluorescence”.

In the case of RWVRVpGRWIRQ [RWRWR], the “half-life in HeLa lysates” value [3] is listed as 7 h, the “Incubation time sufficient to deliver the CPP into intact cells” value (intact cells) is listed as 10 min and the “Time to penetrate intact cells” value (intact cells) is listed as ≤ 10 min.

In the case of `Cc1cc(=O)oc2cc(NC(=O)CNC(=O)CNC(=O)[C@H](CCCNC(=N)N)NC(=O)[C@H](CC(C)C)NC(=O)OCc3ccccc3)ccc12` [Peptide 3, Z-Leu-Arg-Gly-Gly-AMC] (Cbz-LRGG-{AMC}), the “Reaction rates in intact cells” value ([1]; intact HeLa cells incubated with varying peptide concentrations for 6 h) is reported as “not significantly different from zero”, the “V/K value (Vmax/Km)” value (DUBs in HeLa lysates) is reported as 0.00021 min⁻¹ and the “Intracellular fluorescence signal from DUB-mediated hydrolysis” value [2] is reported as “did not produce a detectable signal”.

With “Ac-RWVRVpGO(FAM)WIRQ-LVLRLRGG-AFC [Peptide 2]” the “Effect of DUB inhibition (PR-619) on rate data of the reporter” value (DUBs in HeLa lysates; HeLa lysates pre-treated 1 h with 0, 20, 50 μM PR-619) was “did not result in a significant effect”.
